Screening data as filed in PubChem.
bovine MsrA act – bovine methionine sulfoxide reductase A activation. purified bovine MsrA, absorbance read-out. activation, % at 10.6 µM. 360,000 compounds, 0.3% hits. AID 602163; in the data active means activation above about 7.5%;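 further: 0% = vehicle and 100% = reference activator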
SKN-1 block – inhibitors of C. elegans SKN-1; C. elegans VP596 Pgst-4::GFP/RFP ratio, acrylamide-induced, 24 h; inhibition, % at 21.8 µM; 360,000 compounds, 0.49% hits;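 active means interference check ratio from 0.5 to 1.5 plus GFP to RFP signal ratio inhibition reaching or exceeding a fixed threshold, cut at about 30% in these data, passing the limit was not always enough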
beta cell repl – induces beta-cell replication in MIN6 cells; MIN6 cells proliferation, ATPlite luminescence, 48 h; cells starved in 0.2% serum; 100% = growth in 10% serum; 330,000 compounds, 0.29% hits; proliferation, % at 10 µM; AID 2380;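 active means compounds whose signal lies at least 3.5 SD above the mean of all wells on their plate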;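 further: 0% = DMSO-treated cells in low-serum medium and 100% = 10% serum control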
MsrA inhibitor – inhibitors of bovine MsrA. purified bovine MsrA, absorbance read-out. inhibition, % at 15.5 µM. 360,000 compounds, 0.75% hits;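 further: 0% = vehicle wells with enzyme and 100% = reference inhibitor wells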
DAGLB inh – diacylglycerol lipase beta (human) inhibition | 340,000 compounds, 0.059% hits | inhibition, % at 5.17 µM | HEK293T DAGLB membrane lysate, EnzChek fluorogenic substrate; in the data active means inhibition above about 34%;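 further: 0% = enzyme with vehicle and 100% = wells lacking enzyme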
Target sequence (Q8NCG7 whole entry, looked up): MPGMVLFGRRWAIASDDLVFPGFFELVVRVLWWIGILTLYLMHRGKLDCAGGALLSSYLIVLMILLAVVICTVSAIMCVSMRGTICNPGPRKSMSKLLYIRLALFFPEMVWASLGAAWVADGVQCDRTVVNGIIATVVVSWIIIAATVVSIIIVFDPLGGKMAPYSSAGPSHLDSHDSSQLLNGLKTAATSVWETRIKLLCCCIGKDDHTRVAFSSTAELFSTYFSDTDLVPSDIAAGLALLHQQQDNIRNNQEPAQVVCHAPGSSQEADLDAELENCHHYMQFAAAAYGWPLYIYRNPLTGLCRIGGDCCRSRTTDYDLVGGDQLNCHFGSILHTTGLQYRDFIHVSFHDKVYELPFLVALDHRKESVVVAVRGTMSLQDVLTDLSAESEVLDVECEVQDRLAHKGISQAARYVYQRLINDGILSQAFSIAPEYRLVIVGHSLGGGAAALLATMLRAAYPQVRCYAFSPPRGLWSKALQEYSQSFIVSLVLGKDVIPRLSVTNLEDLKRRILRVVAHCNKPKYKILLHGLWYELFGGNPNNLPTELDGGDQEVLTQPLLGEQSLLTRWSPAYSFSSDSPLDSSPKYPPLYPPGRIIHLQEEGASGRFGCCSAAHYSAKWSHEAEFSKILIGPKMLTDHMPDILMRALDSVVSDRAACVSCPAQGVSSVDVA
MT1-MMP act inh – MT1-MMP (human) activation inhibition | P50281 | HT1080 RFP-PRO-GFP cells, GFP/RFP ratio fluorescence, overnight; percent of plate control window, DMSO zero | GFP/RFP ratio change, % at 20 µM | 360,000 compounds, 0.061% hits;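 active means GFP/RFP ratio change of at least 30% with cell ATP level not reduced by more than half and red fluorescence within 50% of control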
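Assay system – RFP-PRO-GFP reporter HT1080 cells · Compound dosing – single dose of 20 µM compound, 1% DMSO final · Incubation – overnight compound exposure at 37 °C · Measure – GFP/RFP fluorescence ratio · Benchmarks – DMSO wells and RFP-L50D-GFP cells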
MsrA inh confirm – bovine MsrA inhibition, confirmed | inhibition, % at 15.5 µM | 2,300 compounds, 41% hits | shares compounds with MsrA inhibitor | AID 651822 | purified bovine MsrA, absorbance read-out;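 further: coupled to thioredoxin reductase with NADPH and selenocystamine and DMSO as substrate; 0% = vehicle only and 100% = full effect of reference inhibitor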
* = called active by the depositor; / = not tested or not shown. Most compounds without a hit are left out; they make up all but 1.8% or so of the library. Unless noted, no stated cut-off is given here; in the data, active means inhibition above about 4.5%; inactive means the rest.

SMILES	bovine MsrA act	SKN-1 block	beta cell repl	MsrA inhibitor	DAGLB inh	MT1-MMP act inh	MsrA inh confirm
COCCNC(=S)N(C)[C@H]1C[C@H]2c3[nH]c4ccccc4c3CCN2C(=O)[C@H]1[C@H](C)O	/	/	/	1	/	/	/
Cc1ccc(CNc2nc3ccccc3n2C)o1	1	-7	0	-1	-1	-1	/
O=C1CCCc2nc(N3CCCCC3)sc21	-3	-8	-1	5.8*	-1	14	5.2*
CC(C)OC(=O)/C(=C\C=C\c1ccccc1)NC(=O)c1ccccc1	-5	-5	2	4	-1	-2	/
C[C@H](NC(=O)c1ncn2c1c(=O)[nH]c1ccc(Br)cc12)c1ccccc1	-5	-4	/	1	2	-11	/
COC(=O)c1ccc(-c2ccc(/C=N/NC(=O)Cc3nnc(N)s3)o2)cc1	1	-8	-1	4.8*	3	-2	4
COC(=O)c1ccc(NC2=CC(=O)CC(C)(C)C2)cc1	-5	11	0	4.9*	-3	0	5.0*
CC(C)NC(=O)CC(=O)N/N=C/c1ccc(Br)cc1	-7	1	-2	1	1	3	/
C=CCn1c(CCCNC(=O)C(C)(C)C)nc2ccccc21	0	-25	3	0	-4	-5	/
CCc1ccccc1N1CC(C(=O)Nc2nccs2)CC1=O (stereo not drawn)	-1	-12	-3	1	0	-1	/
COc1ccc(/C=C(\C#N)C(=O)NC(C)c2ccccc2)cc1O (stereo not drawn)	-6	-23	-4	4.9*	-2	-5	3
COc1ccc(S(=O)(=O)CCC(=O)N2CCN(c3ccc(C(C)=O)cc3)CC2)cc1	-4	13	1	4.7*	1	0	3
Cc1ccc(N/N=C2/CCCNC2=O)cc1	-10	-12	-2	0	-2	-2	/
COc1ccc(-c2cc(C(F)(F)F)n3nc(C(=O)N4CCOCC4)nc3n2)cc1	-6	0	/	7.7*	2	-3	4.9*
CN(C)c1ccc(C=Nc2ccc(N(C)C)cc2)cc1	1	4	-4	7.2*	7	16	4.8*
O=C(Cc1cccs1)N/N=C/C=C/c1ccccc1[N+](=O)[O-]	-11	5	0	1	/	12	/
COC(=O)c1sc(NC(=O)/C=C/c2ccc(C)cc2)nc1C	-4	9	-1	-1	1	2	/
Cc1ccc(NC(=O)CN(C)CC(=O)Nc2cccc(F)c2)cc1S(=O)(=O)N1CCCCCC1	0	-21	-6	2	-3	-4	/
C=CCNc1cccc2c1S(=O)(=O)N[C@@H](C)CO2	/	/	/	0	/	/	/
O=C1c2ccc3c4c(ccc(c24)C(=O)N1c1cccc(O)c1)C(=O)N(c1cccc(O)c1)C3=O	3	-20	-6	9.5*	6	-1	7.1*
COc1cc(/C=N/Nc2cc(C)nc(NS(=O)(=O)c3ccccc3)n2)ccc1O	-7	-8	2	7.4*	1	8	6.9*
CCN(CC)c1ccc(C=Nc2ccccc2C)c(O)c1	-4	0	0	6.5*	2	10	3
COc1cc(C(C#N)N2N=C(c3ccccc3)CC2c2ccccc2)ccc1O (stereo not drawn)	-4	19	1	4.7*	-10	2	1
CN(C)c1ccc(/C=N\Nc2ccccn2)cc1	-5	10	-2	3	2	0	/
CCOC(=O)CC(C)(C)/C(C)=N/Nc1ccc([N+](=O)[O-])cc1[N+](=O)[O-]	-10	4	-5	9.8*	-6	9	13*
SMILES	bovine MsrA act	SKN-1 block	beta cell repl	MsrA inhibitor	DAGLB inh	MT1-MMP act inh	MsrA inh confirm
Cc1ccc(-c2nc(=S)c3c(n2CC2CCCO2)CC(C)(C)OC3)cc1 (stereo not drawn)	-10	3	3	4.9*	1	2	4
N#CC1=C(N)Oc2ccc3ccc(O)cc3c2C1c1cccnc1 (stereo not drawn)	-6	3	3	6.7*	2	-4	6.6*
O=C(Nc1ccc2c(c1)OCCO2)Nc1ccc2c(c1)OCO2	-3	2	-6	0	0	-3	/
CCN1CCN(C(=O)C2=CC(c3ccc(OC)cc3)=NS(=O)(=O)N2C)CC1	-6	0	-1	4	-1	-2	/
CC(=O)Nc1nc2c(s1)CCc1ccccc1-2	-2	2	0	-1	0	0	/
Nc1ccc(C(=O)C(=O)c2ccc(N)cc2)cc1	-6	15	0	7.5*	-3	-3	6.8*
O=C(CCC(=O)OCCOc1ccccc1)OCCOc1ccccc1	-3	15	/	0	/	0	/
CCOc1cc(/C=N/NC(=O)c2cccs2)cc([N+](=O)[O-])c1O	-6	10	-1	8.2*	3	9	4.9*
COc1ccc(/C=N/NC(=S)Nc2ccccc2)cc1	-8	5	-3	4.9*	0	-2	4
COc1ccccc1Cc1c(-c2ccccc2)nc2ccc(C)cn12	/	/	/	0	/	/	/
Cc1cccc(C)c1NC(=O)Cn1cnc2c(=O)n(C)c(=O)n(C)c21	-2	-6	-2	0	-1	-1	/
Cc1cc2nc(N3C(=O)CNC3=S)sc2cc1C	-6	1	-5	7.7*	9	6	4.9*
COc1cccc(CC(=O)N2CCN(C(=O)C(=O)c3ccc(OC)c(OC)c3)CC2)c1	/	/	/	2	/	/	/
CC(C)[C@H](NC(=O)c1ccccc1F)C(=O)NC1CCCCCCC1	-9	-19	-2	-2	3	-4	/
COc1ccc(CC(=O)NCC2CCN(C(=O)C(=O)c3cc4ccccc4o3)CC2)cc1	/	/	/	2	/	/	/
C=C1[C@@H](C)CN[C@@H]1CCO	/	/	/	1	/	/	/
COCc1ccc(CN2CCCC(C(=O)Nc3ccc(-c4cccc(OC)c4)cc3)C2)o1 (stereo not drawn)	1	7	-4	2	0	2	/
O=C(N/N=C/c1ccnc2ccccc12)c1ccccc1O	-1	14	-1	5.6*	-1	5	4
